Reference: ChEMBL document CHEMBL1773057, “Design, synthesis and in vitro antimicrobial evaluation of novel Imidazo[1,2-a]pyridine and imidazo[2,1-b][1,3]benzothiazole motifs” (2011)
≈ marks a conversion by molar mass, not a printed value.

Key:
Format in all cases: functional
Escherichia coli = experiment: Antimicrobial activity against Escherichia coli after 24 hrs by broth microdilution method
Procedure, shortened: (§1)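 Broth microdilution. Bacteria were grown on Mueller-Hinton agar and diluted in Mueller-Hinton broth. Compounds were made as 1000 µg/mL stocks in 50% DMSO/H₂O and added to wells as two-fold dilutions starting at 500 µg/mL, then inoculated. Sealed plates were incubated at 37 °C for 24 h in a humid chamber. MIC was the lowest concentration with no visible turbidity.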

Enterococcus faecalis = experiment: Antimicrobial activity against Enterococcus faecalis after 24 hrs by broth microdilution method; procedure, shortened: as §1
Staphylococcus aureus = experiment: Antimicrobial activity against Staphylococcus aureus after 24 hrs by broth microdilution method; procedure, shortened: as §1
Klebsiella aerogenes = experiment: Antimicrobial activity against Enterobacter aerogenes after 24 hrs by broth microdilution method; procedure, shortened: as §1
Candida albicans = experiment: Antimicrobial activity against Candida albicans after 48 hrs by broth microdilution method
Procedure, shortened: (§2)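 Fungi were grown on Sabouraud dextrose agar. Inocula were prepared in Sabouraud liquid medium at 37 °C for 12 h, then diluted in RPMI-1640 with L-glutamine, MOPS-buffered at pH 7. Compounds were made as 1000 µg/mL stocks in 50% DMSO/H₂O and tested as two-fold dilutions from 500 µg/mL. Sealed plates were incubated at 37 °C for 48 h in a humid chamber. MIC was the lowest concentration without visible turbidity.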

Candida parapsilosis = experiment: Antimicrobial activity against Candida parapsilosis after 48 hrs by broth microdilution method; conditions: Lodderomyces parapsilosis; procedure, shortened: as §2
Aspergillus flavus = experiment: Antimicrobial activity against Aspergillus flavus after 48 hrs by broth microdilution method; procedure, shortened: as §2
Nannizzia gypsea = experiment: Antimicrobial activity against Microsporum gypseum after 48 hrs by broth microdilution method; procedure, shortened: as §2
Pseudomonas aeruginosa = experiment: Antimicrobial activity against Pseudomonas aeruginosa after 24 hrs by broth microdilution method; procedure, shortened: as §1
Priestia megaterium = experiment: Antimicrobial activity against Bacillus megaterium after 24 hrs by broth microdilution method; procedure, shortened: as §1

| SMILES | MIC (Escherichia coli) [µg/mL] | MIC (Enterococcus faecalis) [µg/mL] | MIC (Staphylococcus aureus) [µg/mL] | MIC (Klebsiella aerogenes) [µg/mL] | MIC (Candida albicans) [µg/mL] | MIC (Candida parapsilosis) [µg/mL] | MIC (Aspergillus flavus) [µg/mL] | MIC (Nannizzia gypsea) [µg/mL] | MIC (Pseudomonas aeruginosa) [µg/mL] | MIC (Priestia megaterium) [µg/mL] |
| --- | --- | --- | --- | --- | --- | --- | --- | --- | --- | --- |
| COc1ccc2ncc(-c3nc4sc5cc(F)ccc5n4c3Nc3ccc(F)cc3)cc2c1 | 10.4 (≈ 22.7 µM) | 11.2 (≈ 24.4 µM) | 12.4 (≈ 27.1 µM) | 13.4 (≈ 29.3 µM) | 11.2 (≈ 24.4 µM) | 13.6 (≈ 29.6 µM) | 15.3 (≈ 33.4 µM) | 17.5 (≈ 38.2 µM) | 11.9 (≈ 25.9 µM) | 19.1 (≈ 41.8 µM) |
| O=[N+]([O-])c1ccc(-c2cnc(-c3ccc4nc(-c5c[nH]c6ccc(Br)cc56)c(Nc5ccc(F)cc5)n4c3)[nH]2)cc1 | 2.13 (≈ 3.5 µM) | 3.17 (≈ 5.21 µM) | 2.52 (≈ 4.14 µM) | 2.35 (≈ 3.86 µM) | 8.72 (≈ 14.3 µM) | 6.22 (≈ 10.2 µM) | 9.35 (≈ 15.4 µM) | 7.44 (≈ 12.2 µM) | 2.11 (≈ 3.47 µM) | 4.24 (≈ 6.97 µM) |
| Fc1ccc(Nc2c(-c3c[nH]c4ccc(Br)cc34)nc3ccc(-c4ncc(-c5ccc(F)cc5)[nH]4)cn23)cc1 | 0.42 (≈ 0.722 µM) | 1.96 (≈ 3.37 µM) | 0.23 (≈ 0.396 µM) | 0.17 (≈ 0.292 µM) | 3.21 (≈ 5.52 µM) | 4.61 (≈ 7.93 µM) | 3.25 (≈ 5.59 µM) | 8.12 (≈ 14 µM) | 0.52 (≈ 0.894 µM) | 1.13 (≈ 1.94 µM) |
| Fc1ccc(Nc2c(-c3cnc4ccc(Br)cc4c3)nc3ccc(-c4nc5ccc(F)cc5[nH]4)cn23)cc1 | 1.34 (≈ 2.36 µM) | 1.47 (≈ 2.59 µM) | 1.46 (≈ 2.57 µM) | 1.55 (≈ 2.73 µM) | 1.11 (≈ 1.96 µM) | 1.22 (≈ 2.15 µM) | 1.36 (≈ 2.4 µM) | 1.21 (≈ 2.13 µM) | 1.35 (≈ 2.38 µM) | 2.53 (≈ 4.46 µM) |
| Fc1ccc(Nc2c(-c3cnc4ccc(Br)cc4c3)nc3sc4cc(F)ccc4n23)cc1 | 0.35 (≈ 0.69 µM) | 0.51 (≈ 1.01 µM) | 0.43 (≈ 0.848 µM) | 0.51 (≈ 1.01 µM) | 1.21 (≈ 2.38 µM) | 1.13 (≈ 2.23 µM) | 1.3 (≈ 2.56 µM) | 1.24 (≈ 2.44 µM) | 0.34 (≈ 0.67 µM) | 1.12 (≈ 2.21 µM) |
| O=[N+]([O-])c1ccc(-c2nnc(-c3ccc4nc(-c5c[nH]c6ccc(Br)cc56)c(Nc5ccc(F)cc5)n4c3)o2)cc1 | 3.32 (≈ 5.44 µM) | 2.11 (≈ 3.46 µM) | 2.45 (≈ 4.01 µM) | 3.13 (≈ 5.13 µM) | 6.63 (≈ 10.9 µM) | 5.71 (≈ 9.35 µM) | 8.31 (≈ 13.6 µM) | 11.2 (≈ 18.4 µM) | 2.45 (≈ 4.01 µM) | 4.34 (≈ 7.11 µM) |
| Cc1ccc2[nH]cc(-c3nc4sc5cc(F)ccc5n4c3Nc3ccc(F)cc3)c2c1 | 14.5 (≈ 33.7 µM) | 9.17 (≈ 21.3 µM) | 10.1 (≈ 23.5 µM) | 14.6 (≈ 34 µM) | 14.6 (≈ 34 µM) | 16.5 (≈ 38.3 µM) | 14.6 (≈ 33.8 µM) | 10.5 (≈ 24.5 µM) | 16.2 (≈ 37.6 µM) | 22.1 (≈ 51.5 µM) |
| Fc1ccc(Nc2c(-c3c[nH]c4ccc(Br)cc34)nc3ccc(-c4nnc(-c5ccc(F)cc5)o4)cn23)cc1 | 0.11 (≈ 0.189 µM) | 0.37 (≈ 0.634 µM) | 0.31 (≈ 0.531 µM) | 0.35 (≈ 0.6 µM) | 2.54 (≈ 4.35 µM) | 2.22 (≈ 3.81 µM) | 3.13 (≈ 5.37 µM) | 4.25 (≈ 7.28 µM) | 0.21 (≈ 0.36 µM) | 1.97 (≈ 3.38 µM) |
| COc1ccc2[nH]cc(-c3nc4sc5cc(F)ccc5n4c3Nc3ccc(F)cc3)c2c1 | 19.7 (≈ 44.1 µM) | 19.5 (≈ 43.8 µM) | 17.4 (≈ 38.9 µM) | 17.8 (≈ 40 µM) | 17.5 (≈ 39.2 µM) | 16.6 (≈ 37.2 µM) | 15.5 (≈ 34.8 µM) | 19.6 (≈ 44 µM) | 18.5 (≈ 41.5 µM) | 23.4 (≈ 52.5 µM) |
| O=[N+]([O-])c1ccc(-c2nnc(-c3ccc4nc(-c5cnc6ccc(Br)cc6c5)c(Nc5ccc(F)cc5)n4c3)o2)cc1 | 1.72 (≈ 2.76 µM) | 2.13 (≈ 3.42 µM) | 1.45 (≈ 2.33 µM) | 1.27 (≈ 2.04 µM) | 6.4 (≈ 10.3 µM) | 5.34 (≈ 8.58 µM) | 7.15 (≈ 11.5 µM) | 8.27 (≈ 13.3 µM) | 1.58 (≈ 2.54 µM) | 3.11 (≈ 5 µM) |
| Cc1ccc2nc(-c3ccc4nc(-c5cnc6ccc(Br)cc6c5)c(Nc5ccc(F)cc5)n4c3)[nH]c2c1 | 6.21 (≈ 11 µM) | 7.34 (≈ 13 µM) | 7.43 (≈ 13.2 µM) | 5.35 (≈ 9.5 µM) | 16.4 (≈ 29 µM) | 15.5 (≈ 27.6 µM) | 15.4 (≈ 27.4 µM) | 17.5 (≈ 31.1 µM) | 5.45 (≈ 9.67 µM) | 7.54 (≈ 13.4 µM) |
| Fc1ccc(Nc2c(-c3cnc4ccc(Br)cc4c3)nc3ccc(-c4nnc(-c5ccc(F)cc5)o4)cn23)cc1 | 0.75 (≈ 1.26 µM) | 1.38 (≈ 2.32 µM) | 0.46 (≈ 0.773 µM) | 0.41 (≈ 0.689 µM) | 1.22 (≈ 2.05 µM) | 1.35 (≈ 2.27 µM) | 1.32 (≈ 2.22 µM) | 1.14 (≈ 1.91 µM) | 0.75 (≈ 1.26 µM) | 2.21 (≈ 3.71 µM) |
| COc1ccc2c(c1)sc1nc(-c3c[nH]c4ccc(Br)cc34)c(Nc3ccc(F)cc3)n12 | 8.12 (≈ 16 µM) | 10.6 (≈ 20.8 µM) | 7.33 (≈ 14.4 µM) | 8.13 (≈ 16 µM) | 4.12 (≈ 8.12 µM) | 5.63 (≈ 11.1 µM) | 3.21 (≈ 6.33 µM) | 4.14 (≈ 8.16 µM) | 9.69 (≈ 19.1 µM) | 13.2 (≈ 26.1 µM) |
| Cc1ccc(-c2cnc(-c3ccc4nc(-c5c[nH]c6ccc(Br)cc56)c(Nc5ccc(F)cc5)n4c3)[nH]2)cc1 | 6.11 (≈ 10.6 µM) | 7.32 (≈ 12.7 µM) | 5.13 (≈ 8.88 µM) | 6.22 (≈ 10.8 µM) | 19.5 (≈ 33.8 µM) | 18.4 (≈ 31.9 µM) | 16.5 (≈ 28.5 µM) | 15.6 (≈ 27 µM) | 8.28 (≈ 14.3 µM) | 1.25 (≈ 2.16 µM) |
| Fc1ccc(Nc2c(-c3c[nH]c4ccc(F)cc34)nc3sc4cc(F)ccc4n23)cc1 | 0.14 (≈ 0.322 µM) | 0.41 (≈ 0.944 µM) | 0.18 (≈ 0.414 µM) | 0.23 (≈ 0.529 µM) | 1.15 (≈ 2.65 µM) | 1.24 (≈ 2.85 µM) | 1.15 (≈ 2.65 µM) | 1.23 (≈ 2.83 µM) | 0.11 (≈ 0.253 µM) | 1.52 (≈ 3.5 µM) |
| Cc1ccc(-c2nnc(-c3ccc4nc(-c5cnc6ccc(Br)cc6c5)c(Nc5ccc(F)cc5)n4c3)o2)cc1 | 2.43 (≈ 4.11 µM) | 2.32 (≈ 3.92 µM) | 1.24 (≈ 2.1 µM) | 1.74 (≈ 2.94 µM) | 12.2 (≈ 20.7 µM) | 12.2 (≈ 20.7 µM) | 11.3 (≈ 19.1 µM) | 11.2 (≈ 18.9 µM) | 2.57 (≈ 4.35 µM) | 3.15 (≈ 5.33 µM) |
| Fc1ccc(Nc2c(-c3cnc4ccc(F)cc4c3)nc3sc4cc(F)ccc4n23)cc1 | 0.23 (≈ 0.515 µM) | 0.21 (≈ 0.47 µM) | 0.26 (≈ 0.582 µM) | 0.34 (≈ 0.762 µM) | 1.12 (≈ 2.51 µM) | 1.14 (≈ 2.55 µM) | 1.23 (≈ 2.76 µM) | 1.2 (≈ 2.69 µM) | 0.15 (≈ 0.336 µM) | 0.83 (≈ 1.86 µM) |
| O=[N+]([O-])c1ccc2nc(-c3ccc4nc(-c5cnc6ccc(Br)cc6c5)c(Nc5ccc(F)cc5)n4c3)[nH]c2c1 | 2.14 (≈ 3.6 µM) | 3.36 (≈ 5.65 µM) | 2.12 (≈ 3.57 µM) | 3.15 (≈ 5.3 µM) | 4.23 (≈ 7.12 µM) | 5.34 (≈ 8.98 µM) | 7.63 (≈ 12.8 µM) | 9.41 (≈ 15.8 µM) | 2.32 (≈ 3.9 µM) | 4.12 (≈ 6.93 µM) |
